High-throughput results: PubChem, several laboratories
This is a sample that favours compounds with a hit; in the whole collection about 4.8% have one here.
Beta cell apopt: inhibitors of cytokine-induced beta cell apoptosis, primary screen, luminescence | INS-1E cytokine-induced death, ATP luminescence, 48 h; percent of positive-control rescue, neutral wells zero | protection from apoptosis, % (concentration not given with the values) | 300,000 tested, 0.8% active | AID 435005, 2010;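 active means Every replicate reaches about 75%, or at least half do and their mean reaches it too, limit read from the data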;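 further: 0% = cytokine-treated negative control wells and 100% = positive control rescue; higher means more ATP so stronger rescue from cytokine killing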
SKKanGAS inh: S. pyogenes SKKanGAS growth inhibitors in kanamycin, primary screen, streptokinase expression inhibitor project, SKKanGAS strain, BacTiter-Glo luminescence; 6 h; inhibition, % at 7.5 µM; 300,000 tested, 1.3% active; AID 1662, 2009;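 active means mean replicate score, as percent of positive control median, at least 50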;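 further: strain carries kanamycin resistance gene driven by streptokinase promoter and grows in 40 µg/ml kanamycin; loss of luminescence reflects streptokinase promoter inhibition or plain growth inhibition; 0% = median of DMSO wells and 100% = positive control at its reference dose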
CHOP UPR activ: activators of apoptotic CHOP UPR arm, primary screen, cell-based, CHO-CHOP luciferase reporter, luminescence, uHTS; AID 449763, 2010; activation, % at 10 µM; 330,000 tested, 0.34% active; UPR activation; percent of tunicamycin response over DMSO baseline;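 active means at 10 µM dose, activation of 40% or more, normalized to positive control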;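 further: 100% = tunicamycin at 10 µg/mL and 0% = DMSO alone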
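Evaluation: % reporter activation, DMSO baseline versus tunicamycin full activation; System: CHO-CHOP luciferase reporter cell line; Input: 500 cells/well; Incubation: 6 h compound treatment, 37 °C; Measured by: Steady-Glo luciferase luminescence; Dosing: one dose, 10 µM in 0.5% DMSO; Buffer or medium: F12 medium, 10% FBS; Benchmarks: positive tunicamycin 10 µg/mL, negative DMSO alone.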
Mdm2-MdmX inh: inhibitors of human Mdm2-MdmX association, primary screen, cell-based, luminescence, split luciferase, SaOS-2, uHTS | Protein Mdm4 (Homo sapiens) + E3 ubiquitin-protein ligase Mdm2 (Homo sapiens), … | SaOS-2 split-luciferase Mdm2/MdmX complementation | inhibition, % at 8 µM | 330,000 tested, 3% active | AID 485346, 2010;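 active means inhibition of at least 50% at 8 µM in the primary screen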
Target sequence (O15151 whole entry, looked up): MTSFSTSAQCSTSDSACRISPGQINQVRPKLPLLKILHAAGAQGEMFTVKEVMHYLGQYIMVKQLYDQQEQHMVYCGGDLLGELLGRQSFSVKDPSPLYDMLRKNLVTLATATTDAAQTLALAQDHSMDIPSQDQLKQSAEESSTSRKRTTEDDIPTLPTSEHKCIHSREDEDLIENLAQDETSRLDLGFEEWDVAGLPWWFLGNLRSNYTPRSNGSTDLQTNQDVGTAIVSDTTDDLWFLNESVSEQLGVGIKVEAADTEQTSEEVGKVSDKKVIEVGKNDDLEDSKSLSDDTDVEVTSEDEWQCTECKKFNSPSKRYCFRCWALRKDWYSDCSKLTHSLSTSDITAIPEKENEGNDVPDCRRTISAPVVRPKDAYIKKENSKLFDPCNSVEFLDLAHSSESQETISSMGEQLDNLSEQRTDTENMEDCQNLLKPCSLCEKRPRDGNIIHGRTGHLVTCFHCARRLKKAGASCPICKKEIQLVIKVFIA
Target sequence (Q00987 whole entry, looked up): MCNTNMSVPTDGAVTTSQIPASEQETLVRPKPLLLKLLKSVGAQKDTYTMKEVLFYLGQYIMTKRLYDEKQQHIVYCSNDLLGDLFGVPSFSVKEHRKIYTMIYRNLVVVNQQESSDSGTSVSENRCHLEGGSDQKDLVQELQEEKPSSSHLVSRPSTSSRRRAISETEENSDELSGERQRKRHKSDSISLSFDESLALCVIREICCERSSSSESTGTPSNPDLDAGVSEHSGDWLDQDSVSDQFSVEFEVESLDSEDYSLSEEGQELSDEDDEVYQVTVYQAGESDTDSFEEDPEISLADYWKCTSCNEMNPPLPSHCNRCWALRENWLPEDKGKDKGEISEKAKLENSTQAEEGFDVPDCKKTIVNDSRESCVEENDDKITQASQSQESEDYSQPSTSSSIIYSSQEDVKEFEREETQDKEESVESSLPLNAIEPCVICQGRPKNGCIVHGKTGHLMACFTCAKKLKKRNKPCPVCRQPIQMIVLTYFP
CSC inhib: cancer stem cell viability inhibitors, primary screen, luminescence; cancer stem cell-like cells viability; inhibition, % at 7.5 µM; 300,000 tested, 1.1% active; AID 2717, 2010; in the data active means inhibition above about 75%; tested in HMLE shEcad cells
XBP1 UPR activ: activators of adaptive XBP1 UPR arm, primary screen, cell-based, CHO-XBP1 luciferase reporter, luminescence, uHTS. 330,000 tested, 0.33% active. AID 463104, 2010. activation, % at 20 µM. IRE1-XBP1 UPR activation; percent of tunicamycin response, DMSO as zero;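 active means versus positive control, 20 µM dose yields 30% or more activation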;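 further: 100% = tunicamycin at 10 µg/mL and 0% = DMSO only wells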
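Signal: luciferase luminescence; Assay system: CHO-XBP1 luciferase reporter cells; Amount: one thousand reporter cells per well; Dosing: 20 µM single concentration, DMSO 1%; Benchmarks: high control tunicamycin 10 µg/mL final, low control DMSO vehicle only; Schedule: 6 h compound exposure at 37 °C, 5% CO2; Evaluation: percent activation relative to tunicamycin reference.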
Active calls of the source: *; ? = inconclusive; . = not tested or not shown.

SMILES	Beta cell apopt	SKKanGAS inh	CHOP UPR activ	Mdm2-MdmX inh	CSC inhib	XBP1 UPR activ
Cc1ccc(NC(=O)C[n+]2ccn(C3=C([O-])c4ccccc4C3=O)c2)cc1	-2	-6	1	-13	-4	-3
Cc1ccc(Nc2cc(C)c3ccc(O)cc3n2)cc1C	0	-5	2	-2	86*	3
Cc1nn(-c2nc3ccccc3[nH]2)c(=O)c2ccccc12	86*	?	.	.	97*	.
CSc1ccc(S(=O)(=O)NCC(=O)OCC(=O)N2CCCC2=O)cc1[N+](=O)[O-]	-6	68*	0	30	-11	-1
O=C(Oc1ccc(Cl)c2cccnc12)c1ccco1	1	87*	38	23	2	9
Cc1cccc(C)c1OCC(=O)NNC(=S)NC(=O)C1CC1	32	95*	0	26	12	-2
COC(=O)c1ccc(CNC(=O)c2ccc(OC)c(S(=O)(=O)NC3CCCC3)c2)cc1	-2	.	2	-2	.	-2
O=c1ccc(N=Nc2ccccc2)ccc1O	18	91*	.	.	47	.
CC(=O)N1N=C(c2ccc(Cl)cc2)CC1c1ccco1 (stereo not given)	2	2	0	3	12	4
Clc1ccc(-c2nc(N3CCCCC3)nc3ccccc23)cc1	7	90*	-2	25	1	-3
CCc1ccccc1NC(=S)NCCSc1ccc(Cl)cc1	-3	50*	-1	8	20	0
O=C(CCCN1C(=O)/C(=C/c2cccs2)SC1=S)Nc1cccnc1	-13	0	1	15	20	-1
Cc1cc(C)nc(/N=C(\N)Nc2ccc(CC(=O)OC(C)C)cc2)n1	.	3	4	-2	6	-6
N#CCSc1nc(-c2ccccc2)c2cc(Cl)ccc2n1	6	-6	1	20	6	3
COc1ccc(NC(=O)COC(=O)CC2CCCC2)cc1Cl	0	-6	2	-16	-9	-4
Cc1cc(C)cc(NC(=O)Nc2ccc(-n3ccc(C(F)(F)F)n3)cc2)c1	30	1	3	37	104*	-1
CCCn1c(NC(=O)C2COc3ccccc3O2)nc2ccccc21 (stereo not given)	14	97*	-1	33	16	-1
O=C(Nc1cccc(S(=O)(=O)Nc2ccc(Cl)cc2)c1)c1cc2c(s1)CCCC2	12	65*	1	35	117*	0
CC1CC(C)CN(S(=O)(=O)c2ccc(C(=O)Nc3nnc(C4CC4)o3)cc2)C1 (stereo not given)	27	68*	-1	49	63	-2
Cc1cccc(CNc2ccc(S(=O)(=O)N3CCCCC3)cc2)c1	101*	.	-2	11	.	-3
O=C1/C(=C/c2ccccc2)CCCc2ccccc21	5	21	3	7	15	2
Cc1cccc(C)c1NC(=O)CN(C)CC(=O)c1c(N)n(Cc2ccccc2)c(=O)n(C)c1=O	2	.	-2	24	.	-2
CC(CC(=O)N1CCN(c2cccc(Cl)c2)CC1)S(=O)(=O)c1ccc2c(c1)NC(=O)CO2 (stereo not given)	80*	1	8	-3	-8	-4
Oc1c(Cl)cc(Cl)cc1C(C#Cc1ccccc1)N1CCOCC1 (stereo not given)	1	90*	-1	6	35	1
COc1ccc(-c2csc(-c3ccc(O)cc3)n2)cc1	6	18	6	-26	90*	7
SMILES	Beta cell apopt	SKKanGAS inh	CHOP UPR activ	Mdm2-MdmX inh	CSC inhib	XBP1 UPR activ
N#Cc1ccc(Oc2ncccn2)cc1	.	5	-3	-5	4	-1
CCn1c(C)c(C)c2cc(C(=O)N3CCc4ccccc4C3)ccc21	113*	18	2	49	62	-1
CC(C)(C)c1cc(Cl)ccc1OCCOCCN1CCCC1	4	2	-3	21	93*	0
Cc1ccsc1C(=O)N(C)CC(=O)N(CC(C)C)c1c(N)n(CC(C)C)c(=O)[nH]c1=O	1	-3	0	5	17	4
CCOC(=O)c1c(CSc2ccccc2)n(C)c2cc(Br)c(OCC(O)CNC(CO)(CO)CO)cc12 (stereo not given)	-1	3	.	.	100*	.
CCN(Cc1ccccc1)S(=O)(=O)c1ccc(C(=O)Nc2nnc(-c3ccccc3OC)o2)cc1	11	94*	3	42	6	-2
O=C(Nc1ccc(Nc2ccccc2)cc1)c1ccc(Cl)cc1	14	7	1	21	41	-2
O=C(Cn1ncc(Cl)c(Cl)c1=O)N1CCN(Cc2ccccc2)CC1	.	2	.	.	.	.
O=C1C=CC(=O)N1CCCCCCN1C(=O)C=CC1=O	65	.	.	.	102*	.
CCOC(=O)c1[nH]cnc1C(=O)Nc1ccc(Cl)cc1	-8	-1	2	1	6	8
Cc1ccc(C(=O)NC(=S)Nc2ccc(NC(=O)c3cccs3)cc2)cc1[N+](=O)[O-]	17	45	0	48	-8	3
O=C(Nc1nnc(-c2cccnc2)o1)c1cccc(Cl)c1	0	79*	1	15	33	1
COc1cc(CCc2ccccc2)c(C(=O)O)c(O)c1C/C=C(/C)CCC=C(C)C	.	.	3	18	.	7
O=[N+]([O-])c1cc(/C=N/Nc2nc3ccccc3[nH]2)c(O)cc1O	94*	97*	.	.	64	.
C=CCNCCCOc1ccc(Cl)cc1C(C)(C)C	-4	5	-1	27	104*	5
c1ccc2c(c1)ncn2-c1ccc(-c2ccnc3ncnn23)cc1	-1	-1	2	10	-10	2
Oc1cccc(O)c1O	-10	.	-1	4	1	-2
CN(C)CCCN(C(=O)c1sc2ccccc2c1Cl)c1nc2c(F)cccc2s1	0	-5	2	-22	-3	2
CC(=O)Nc1ccc(C(=O)NCC2CCCCC2)cc1	3	-2	-1	11	-6	0
